Measurements as given in ChEMBL document CHEMBL4428073, “Design, Synthesis, and Bioactivation of O-Glycosylated Prodrugs of the Natural Nitric Oxide Precursor N(ω)-Hydroxy-l-arginine” (J Med Chem, 2016).
Values belong to the compound of their own block, whether it stands above or below them. Activity calls are given as the source filed them. The calls are words filed in the database; no cut-off is given here.

What was measured:
[1] = target: Beta-galactosidase (Escherichia coli, UniProt Q8VNN2); experiment: Prodrug activation assessed as recombinant Escherichia coli beta-galactosidase-mediated Nomega-hydroxy-L-arginine formation at 500 uM measured up to 150 mins by HPLC analysis; details: 2.5 h
How it was run: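 Recombinant E. coli β-galactosidase (25 U/mL) pre-incubated 3 min at 37 °C in 50 mM triethanolamine pH 7.0, then prodrug added at 500 µM. Samples at 0, 15, 45, 90 and 150 min stopped with ice-cold MeOH, centrifuged and analysed by o-phthalaldehyde/fluorescence HPLC. No-enzyme controls included.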

[2] = Chemical stability in 10 mM potassium phosphate buffer at 250 uM at pH 9 incubated up to 24 hrs at 37 degC by HPLC analysis; format: physicochemical; details: pH 9, 24 h
How it was run: (§1)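 Compound at 250 µM in 10 mM potassium phosphate buffer at pH 2.0, 7.4 or 9.0, 37 °C. Samples taken at 3, 6 and 24 h, diluted 1:1 with 100 mM potassium phosphate pH 7.4. Analysed by HPLC after o-phthalaldehyde derivatization: RP18 column at 37 °C, fluorescence detection (ex 338 nm, em 425 nm).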

[3] = Prodrug activation assessed as porcine liver carboxylesterase/recombinant Escherichia coli beta-galactosidase-mediated Nomega-hydroxy-L-arginine formation by measuring NO release at 500 uM preincubated for 150 mins followed by recombinant mouse iNOS and NADPH addition incubated for 30 mins followed by LDH and sodium pyruvate addition measured after 15 mins by Griess assay; details: 0.5 h
[4] = Chemical stability in 10 mM potassium phosphate buffer at 250 uM at pH 2 incubated up to 24 hrs at 37 degC by HPLC analysis; format: physicochemical; details: pH 2, 24 h; how it was run: as §1
[5] = Chemical stability in 10 mM potassium phosphate buffer at 250 uM at pH 7.4 incubated up to 24 hrs at 37 degC by HPLC analysis; format: physicochemical; details: pH 7.4, 24 h; how it was run: as §1
[6] = Prodrug activation assessed as almond beta-glucosidase-mediated Nomega-hydroxy-L-arginine formation at 500 uM measured up to 150 mins by HPLC analysis; details: prunus dulcis, 2.5 h
How it was run: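 β-Glucosidase (recombinant, almond; 33 U/mL) pre-incubated 3 min at 37 °C in 50 mM triethanolamine pH 7.0. Reaction started with prodrug (500 µM). Aliquots at 0, 15, 45, 90 and 150 min quenched with equal volume ice-cold MeOH, then centrifuged. Supernatant analysed by o-phthalaldehyde/fluorescence HPLC. No-enzyme controls run alongside. Mean ± SD, n = 2-3.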

[7] = target: T1, Nitric oxide synthase, inducible (Mus musculus, UniProt P29477); experiment: Prodrug activation in LPS-stimulated mouse […] cells assessed as iNOS-mediated Nomega-hydroxy-L-arginine formation by measuring increase in NO release at 1 mM incubated for 2.5 hrs by Hoechst 33342/DAF-FM-DA staining based fluorescence microscopic analysis; details: 1000 µM
T1 sequence (P29477 whole entry): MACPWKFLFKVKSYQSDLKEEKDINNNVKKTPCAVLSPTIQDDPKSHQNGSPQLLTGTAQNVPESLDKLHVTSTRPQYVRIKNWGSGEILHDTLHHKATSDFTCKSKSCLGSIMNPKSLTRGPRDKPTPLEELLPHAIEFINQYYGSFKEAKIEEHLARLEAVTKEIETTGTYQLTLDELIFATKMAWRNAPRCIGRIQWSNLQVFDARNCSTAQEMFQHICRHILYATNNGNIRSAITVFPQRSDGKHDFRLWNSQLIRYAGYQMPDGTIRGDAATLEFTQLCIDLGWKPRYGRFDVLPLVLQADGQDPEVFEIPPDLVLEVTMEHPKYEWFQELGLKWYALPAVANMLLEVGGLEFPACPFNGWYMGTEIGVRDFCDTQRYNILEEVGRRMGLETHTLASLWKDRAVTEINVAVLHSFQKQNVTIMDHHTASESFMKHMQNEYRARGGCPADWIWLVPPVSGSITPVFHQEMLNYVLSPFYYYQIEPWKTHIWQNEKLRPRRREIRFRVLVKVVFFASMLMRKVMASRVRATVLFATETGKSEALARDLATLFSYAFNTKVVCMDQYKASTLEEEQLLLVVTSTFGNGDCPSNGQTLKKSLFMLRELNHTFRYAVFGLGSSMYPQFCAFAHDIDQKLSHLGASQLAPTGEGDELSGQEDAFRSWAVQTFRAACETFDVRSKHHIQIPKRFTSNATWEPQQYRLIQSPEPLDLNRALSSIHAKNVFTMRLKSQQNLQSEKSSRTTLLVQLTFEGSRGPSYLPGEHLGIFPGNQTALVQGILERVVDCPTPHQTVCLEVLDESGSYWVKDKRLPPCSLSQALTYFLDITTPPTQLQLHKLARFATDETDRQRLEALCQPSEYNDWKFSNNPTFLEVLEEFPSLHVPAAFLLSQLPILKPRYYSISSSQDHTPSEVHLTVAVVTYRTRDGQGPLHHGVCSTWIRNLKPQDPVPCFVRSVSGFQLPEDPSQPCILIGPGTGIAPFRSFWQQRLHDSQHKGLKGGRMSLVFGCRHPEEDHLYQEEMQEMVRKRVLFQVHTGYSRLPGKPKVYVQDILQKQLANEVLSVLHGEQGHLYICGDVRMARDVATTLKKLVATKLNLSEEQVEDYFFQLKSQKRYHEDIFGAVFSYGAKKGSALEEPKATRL
How it was run: (§2)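 Washed into arginine/lysine-free DMEM with 2% FBS. Compound 1 mM final from DPBS++ stock, 150 min (L-NAME co-incubated where stated). Then 5 µM DAF-FM-DA plus 10 µM Hoechst 15 min. Six images per well, triplicate wells. Cell-normalized intensity minus DPBS++ control, scaled to reference substrate = 100%. Mean ± SEM.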

[8] = target: T1, Nitric oxide synthase, inducible; experiment: Prodrug activation in LPS-stimulated mouse […] cells assessed as iNOS-mediated Nomega-hydroxy-L-arginine formation by measuring increase in NO release at 1 mM incubated for 2.5 hrs in presence of NOS inhibitor L-NAME by Hoechst 33342/DAF-FM-DA staining based fluorescence microscopic analysis; details: 1000 µM; how it was run: as §2
[9] = target: T2, Liver carboxylesterase (Sus scrofa, UniProt Q29550); experiment: Prodrug activation assessed as porcine liver carboxylesterase-mediated Sodium Nomega-(beta-D-Galactopyranos-1-yloxy)-L-arginine formation at 500 uM measured up to 150 mins by HPLC analysis; details: pig, 2.5 h
T2 sequence (Q29550 whole entry): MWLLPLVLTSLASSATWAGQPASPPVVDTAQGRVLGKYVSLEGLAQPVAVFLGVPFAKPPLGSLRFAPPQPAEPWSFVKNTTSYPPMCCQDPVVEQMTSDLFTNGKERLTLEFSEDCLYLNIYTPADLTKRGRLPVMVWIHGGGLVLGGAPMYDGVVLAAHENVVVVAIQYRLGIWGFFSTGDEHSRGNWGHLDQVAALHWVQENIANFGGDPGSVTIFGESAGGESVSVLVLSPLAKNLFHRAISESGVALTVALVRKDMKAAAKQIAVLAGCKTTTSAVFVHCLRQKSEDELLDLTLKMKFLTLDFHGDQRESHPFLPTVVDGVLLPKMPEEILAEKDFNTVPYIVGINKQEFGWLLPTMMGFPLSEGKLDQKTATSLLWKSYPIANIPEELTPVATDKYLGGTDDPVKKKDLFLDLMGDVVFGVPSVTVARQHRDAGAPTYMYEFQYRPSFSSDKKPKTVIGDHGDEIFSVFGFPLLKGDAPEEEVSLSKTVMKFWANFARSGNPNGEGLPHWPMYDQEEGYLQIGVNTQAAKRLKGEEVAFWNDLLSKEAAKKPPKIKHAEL
How it was run: (§3)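 Porcine liver carboxylesterase (133 U/mL) plus β-galactosidase (33 U/mL) pre-incubated 3 min at 37 °C in 50 mM triethanolamine pH 7.0. Started with prodrug at 500 µM. Samples at 0–150 min quenched with cold MeOH, centrifuged and analysed by o-phthalaldehyde/fluorescence HPLC. No-enzyme controls included.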

[10] = Half life in 10 mM potassium phosphate buffer at 250 uM at pH 7.4 at 37 degC by HPLC analysis; format: physicochemical
How it was run: (§4)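 Half-life from incubations at 250 µM in 10 mM potassium phosphate buffer, 37 °C, pH 7.4 or 9.0. Sampling at 3, 6 and 24 h. HPLC of o-phthalaldehyde derivatives with fluorescence detection (ex 338 nm, em 425 nm).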

[11] = Prodrug activation assessed as porcine liver carboxylesterase/beta-galactosidase-mediated Nomega-hydroxy-L-arginine formation at 500 uM measured up to 150 mins by HPLC analysis; design: species or system Sus scrofa; details: pig, 2.5 h; how it was run: as §3
[12] = Half life in 10 mM potassium phosphate buffer at 250 uM at pH 9 at 37 degC by HPLC analysis; format: physicochemical; how it was run: as §4
[13] = tested on: J774.A1; experiment: Toxicity in mouse […] cells assessed as changes in cell shape up to 1 mM after 2.5 hrs by Hoechst 33342/DAPI/GFP staining based fluorescence microscopic analysis; details: j774.a1, 2.5 h
How it was run: (§5)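 Stained with Hoechst 33342 and DAF-FM-DA, then imaged by automated fluorescence microscopy (about 1000 cells per well). Cell shape, blebbing, apoptosis and cell numbers judged against DPBS++ vehicle controls.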

[14] = tested on: J774.A1; experiment: Toxicity in mouse […] cells assessed as induction of apoptosis up to 1 mM after 2.5 hrs by Hoechst 33342/DAPI/GFP staining based fluorescence microscopic analysis; format: cell-based; details: j774.a1, 2.5 h; how it was run: as §5
[15] = target: T3, Nitric oxide synthase, inducible (Mus musculus) (UniProt P29477); experiment: Substrate activity at iNOS in LPS-stimulated mouse J744A.1 cells assessed as increase in NO release at 1 mM incubated for 2.5 hrs by Hoechst 33342/DAF-FM-DA staining based fluorescence microscopic analysis; how it was run: as §2
T3 sequence (whole entry): T1 sequence (P29477 whole entry)

[16] = tested on: J774.A1; experiment: Toxicity in mouse […] cells assessed as reduction in cell proliferation up to 1 mM after 2.5 hrs by Hoechst 33342/DAF-FM-DA staining based fluorescence microscopic analysis; details: j774.a1, 2.5 h; how it was run: as §5
[17] = tested on: J774.A1; experiment: Toxicity in mouse […] cells assessed as appearance of cell blebbing up to 1 mM after 2.5 hrs by Hoechst 33342/DAPI/GFP staining based fluorescence microscopic analysis; details: j774.a1, 2.5 h; how it was run: as §5
[18] = target: T3, Nitric oxide synthase, inducible (Mus musculus); experiment: Substrate activity at recombinant mouse iNOS assessed as increase in NO release incubated for 30 mins in presence of NADPH followed by LDH and sodium pyruvate addition measured after 15 mins by Griess assay

Beta-galactosidase, sequence (Q8VNN2 whole entry): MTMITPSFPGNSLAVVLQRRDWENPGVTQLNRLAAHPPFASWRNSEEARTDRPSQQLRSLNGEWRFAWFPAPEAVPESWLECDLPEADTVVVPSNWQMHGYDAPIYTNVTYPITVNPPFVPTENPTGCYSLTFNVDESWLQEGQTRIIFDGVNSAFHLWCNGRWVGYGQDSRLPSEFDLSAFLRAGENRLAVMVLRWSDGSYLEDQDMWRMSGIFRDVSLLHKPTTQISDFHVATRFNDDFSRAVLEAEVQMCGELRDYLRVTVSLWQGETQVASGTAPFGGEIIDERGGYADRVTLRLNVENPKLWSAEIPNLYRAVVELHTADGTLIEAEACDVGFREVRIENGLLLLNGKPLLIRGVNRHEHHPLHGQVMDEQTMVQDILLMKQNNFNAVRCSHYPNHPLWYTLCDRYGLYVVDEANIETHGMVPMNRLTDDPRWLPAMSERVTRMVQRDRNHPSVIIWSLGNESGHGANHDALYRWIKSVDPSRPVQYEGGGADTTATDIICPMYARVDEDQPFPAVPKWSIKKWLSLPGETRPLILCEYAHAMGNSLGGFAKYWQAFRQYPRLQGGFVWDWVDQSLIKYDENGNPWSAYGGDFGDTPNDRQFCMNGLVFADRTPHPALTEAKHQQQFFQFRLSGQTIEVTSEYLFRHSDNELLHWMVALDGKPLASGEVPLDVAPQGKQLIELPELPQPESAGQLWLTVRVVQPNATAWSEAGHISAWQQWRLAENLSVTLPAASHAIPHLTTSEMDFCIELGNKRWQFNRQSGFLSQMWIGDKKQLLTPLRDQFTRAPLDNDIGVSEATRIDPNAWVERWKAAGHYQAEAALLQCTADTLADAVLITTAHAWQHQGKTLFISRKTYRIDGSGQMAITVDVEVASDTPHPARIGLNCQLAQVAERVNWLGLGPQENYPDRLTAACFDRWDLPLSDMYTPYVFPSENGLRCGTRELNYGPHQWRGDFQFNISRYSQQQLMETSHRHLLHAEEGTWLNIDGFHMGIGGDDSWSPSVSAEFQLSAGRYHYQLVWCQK

SMILES: N/C(=N\O[C@@H]1O[C@H](CO)[C@H](O)[C@H](O)[C@H]1O)NCCC[C@H](N)C(=O)[O-].[Na+]
Drug metabolism [1]: Metabolite_Detected | Stability [2]: Stable | Drug metabolism [3]: Metabolite_Detected | Stability [4]: Stable | Stability [5]: Stable | Drug metabolism [6]: Metabolite_Detected | Drug metabolism [7]: Metabolite_Notdetected

SMILES: CCOC(=O)[C@@H](N)CCCN/C(N)=N/O[C@@H]1O[C@H](CO)[C@@H](O)[C@H](O)[C@H]1O.Cl.Cl
Drug metabolism [8]: Metabolite_Notdetected | Drug metabolism [7]: Metabolite_Detected

SMILES: N=C(NO)NCCC[C@H](N)C(=O)O
Activity [13]: Non-Toxic | Activity [14]: Non-Toxic | Activity [15]: Active | Activity [16]: Non-Toxic | Activity [17]: Non-Toxic | Activity [18]: Active

SMILES: N/C(=N\O[C@@H]1O[C@H](CO)[C@@H](O)[C@H](O)[C@H]1O)NCCC[C@H](N)C(=O)[O-].[Na+]
Drug metabolism [8]: Metabolite_Notdetected | Drug metabolism [6]: Metabolite_Detected | Drug metabolism [7]: Metabolite_Detected

More lines, now with the values ahead:

Drug metabolism [8]: Metabolite_Notdetected | Drug metabolism [7]: Metabolite_Detected
SMILES: CCOC(=O)[C@@H](N)CCCN/C(N)=N/O[C@@H]1O[C@H](COC(C)=O)[C@@H](OC(C)=O)[C@H](OC(C)=O)[C@H]1OC(C)=O.Cl.Cl

Drug metabolism [8]: Metabolite_Notdetected
SMILES: CCOC(=O)[C@@H](N)CCCN/C(N)=N/O[C@@H]1O[C@H](COC(C)=O)[C@H](OC(C)=O)[C@H](OC(C)=O)[C@H]1OC(C)=O.Cl.Cl

Drug metabolism [9]: Metabolite_Detected | half-life at 250 µM [10]: 10 to 12 h | Drug metabolism [11]: Metabolite_Detected | Drug metabolism [3]: Metabolite_Detected | half-life at 250 µM [12]: 10 to 12 h | Drug metabolism [7]: Metabolite_Notdetected
SMILES: CCOC(=O)[C@@H](N)CCCN/C(N)=N/O[C@@H]1O[C@H](CO)[C@H](O)[C@H](O)[C@H]1O.Cl.Cl

Drug metabolism [1]: Metabolite_Notdetected | half-life at 250 µM [10]: > 24 h | half-life at 250 µM [12]: > 24 h | Drug metabolism [7]: Metabolite_Notdetected
SMILES: CC(=O)OC[C@H]1O[C@@H](O/N=C(\N)NCCC[C@H](N)C(=O)O)[C@H](OC(C)=O)[C@@H](OC(C)=O)[C@H]1OC(C)=O.Cl.Cl

Drug metabolism [8]: Metabolite_Notdetected | Drug metabolism [6]: Metabolite_Detected | Drug metabolism [7]: Metabolite_Detected
SMILES: CC(=O)OC[C@H]1O[C@@H](O/N=C(\N)NCCC[C@H](N)C(=O)O)[C@H](OC(C)=O)[C@@H](OC(C)=O)[C@@H]1OC(C)=O.Cl.Cl
